# Experimental data from different studies.
# Each line is one published result; the experiments were not run side by side.
# Melanocortin receptor 5: Melanocortin receptor 5 (Mus musculus, UniProt P41149)
# rep main protease: Replicase polyprotein 1ab, main protease (rep, Severe acute respiratory syndrome-related coronavirus, UniProt P0C6X7)
Compound,target,effect on,mode,method,notes,measurement,value
C[C@@H]1NC(=O)[C@H](CC(N)=O)NC(=O)[C@H](Cc2ccccc2)NC(=O)[C@H](Cc2cccc3ccccc23)NC(=O)[C@H](CCCNC(=N)N)NC(=O)[C@@H]2CCCN2C(=O)[C@H]2CCCN2C(=O)[C@H](Cc2ccccc2)NC1=O,Melanocortin receptor 5,reporter gene,agonist,,,EC50,> 100 µM
[Hg+2],rep main protease,enzyme activity,inhibitor,,,Ki,0.5 µM
COc1ccc(-c2nsc(NC(=O)[C@@H]3C[C@H]3C)c2C)cc1,"Metabotropic glutamate receptor 1 (GRM1, Homo sapiens, UniProt Q13255)",calcium signal,antagonist,,,IC50,0.0089 µM
O=C(O)[C@H]1O[C@@H](Oc2cc3oc(-c4ccccc4)cc(=O)c3c(O)c2O)[C@H](O)[C@@H](O)[C@@H]1O,rep main protease,enzyme activity,inhibitor,,,IC50,101 µM
CN[C@]1(c2ccccc2Cl)CCCCC1=O,"Ferritin light chain (FTL, Equus caballus, UniProt P02791)",cell-free assay,,fluorescence,,Kd,42 µM
Clc1cccc(N2CCNCC2)c1Cl,"Muscarinic acetylcholine receptor M4 (CHRM4, Homo sapiens, UniProt P08173)",ligand displacement,,radioligand,cell membranes,Ki,> 63.1 µM
C[C@@H]1NC(=O)[C@H](CCCN)NC(=O)[C@H](Cc2ccccc2)NC(=O)[C@H](Cc2ccccc2)NC(=O)[C@H](CCCNC(=N)N)NC(=O)[C@@H]2CCCN2C(=O)[C@H]2CCCN2C(=O)[C@H](Cc2ccccc2)NC1=O,Melanocortin receptor 5,reporter gene,agonist,,,EC50,> 100 µM
O=C1c2c(O)cc(O)cc2O[C@H](c2cc(O)c(O)c(O)c2)[C@H]1O,rep main protease,enzyme activity,inhibitor,,,IC50,4.58 µM
CN1CCC(C(c2ccccc2)c2ccccc2)CC1,"Histamine H1 receptor (HRH1, Homo sapiens, UniProt P35367)",cell-free assay,,radioligand,,Ki,0.0251 µM
